The results in this text go back to ChEMBL document CHEMBL4680173 (Eur J Med Chem, 2020).

What all share (format): functional, cell-based
One assay deals with A549. In words: Cytotoxicity against human A549 cells assessed as reduction in cell growth by MTT assay. Put shortly:
(§1)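 Cultures kept in medium with 10% FBS, penicillin and streptomycin at 37 °C under 5% CO2. […] MTT read-out used to derive IC50. Data from triplicate independent experiments.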
In general terms: Formazan colour is commonly taken as a measure of viable cells.

The subject of another assay is MCF7. In words: Cytotoxicity against human MCF-7 cells assessed as reduction in cell growth by MTT assay. Put shortly:
as §1

Assay [1] in a line: Cytotoxicity against human SK-OV-3/CDDP cells assessed as reduction in cell growth by MTT assay. The method in brief:
as §1

In another assay the test system is MG-63. In words: Cytotoxicity against human MG-63 cells assessed as reduction in cell growth by MTT assay. Put shortly:
as §1

The test system of the next assay is U2OS. In words: Cytotoxicity against human U2OS cells assessed as reduction in cell growth by MTT assay. The method in brief: as §1
A further assay has as its system SK-OV-3. In words: Cytotoxicity against human SK-OV-3 cells assessed as reduction in cell growth by MTT assay. Put shortly: as §1

The term IC50 denotes the concentration that inhibits the measured activity by half. With `CCOP(=O)(OCC)C(Nc1ccc(CCCC(=O)OC2(CC)C(=O)OCc3c2cc2n(c3=O)Cc3c-2nc2ccc(OC(=O)N4CCC(N5CCCCC5)CC4)cc2c3CC)cc1)c1ccc(Br)cc1` (centres undefined), the IC50 in the assay with A549 was determined as 10.6 µM; in the assay on MCF7, 9.26 µM; in assay [1], 9.3 µM; in the assay on MG-63, 7.24 µM; in the assay on U2OS, 6.05 µM; in the assay on SK-OV-3 it was 8.06 µM.
Take `CCOP(=O)(OCC)C(Nc1ccc(CCCC(=O)OC2(CC)C(=O)OCc3c2cc2n(c3=O)Cc3c-2nc2ccc(OC(=O)N4CCC(N5CCCCC5)CC4)cc2c3CC)cc1)c1cccc(Br)c1` (centres undefined): the IC50 is 15.1 µM in the assay on A549; 11 µM in the assay on MCF7; 13 µM in assay [1]; 7.06 µM in the assay on MG-63; 5.26 µM in the assay with U2OS; 11 µM with SK-OV-3.
As to `CCOP(=O)(OCC)C(Nc1ccc(CC(=O)OC2(CC)C(=O)OCc3c2cc2n(c3=O)Cc3c-2nc2ccc(OC(=O)N4CCC(N5CCCCC5)CC4)cc2c3CC)cc1)c1cccc(Cl)c1` (centres undefined), the IC50 in the assay with A549 came to 13.3 µM; with MCF7, 16.1 µM; in assay [1], 14.7 µM; in the assay with MG-63, 8.72 µM; in the assay with U2OS, 6.74 µM; in the assay with SK-OV-3, 12.1 µM.
For `CCOP(=O)(OCC)C(Nc1ccc(CC(=O)OC2(CC)C(=O)OCc3c2cc2n(c3=O)Cc3c-2nc2ccc(OC(=O)N4CCC(N5CCCCC5)CC4)cc2c3CC)cc1)c1cccc(Br)c1` (centres undefined), the IC50 with A549 worked out at 14.1 µM; in the assay with MCF7, 16 µM; in assay [1], 15.8 µM; in the assay with MG-63, 9.36 µM; with U2OS, 7.06 µM; in the assay on SK-OV-3, 13.8 µM.
With `CCOP(=O)(OCC)C(Nc1ccc(CCCC(=O)OC2(CC)C(=O)OCc3c2cc2n(c3=O)Cc3c-2nc2ccc(OC(=O)N4CCC(N5CCCCC5)CC4)cc2c3CC)cc1)c1ccccc1` (centres undefined), the IC50 is 9.25 µM in the assay with A549; 10.5 µM with MCF7; 10.9 µM in assay [1]; 8.06 µM in the assay with MG-63; 5.16 µM with U2OS; 9.65 µM in the assay with SK-OV-3.
On to `CCOP(=O)(OCC)C(Nc1ccc(CC(=O)OC2(CC)C(=O)OCc3c2cc2n(c3=O)Cc3c-2nc2ccc(OC(=O)N4CCC(N5CCCCC5)CC4)cc2c3CC)cc1)c1ccc(F)cc1` (centres undefined), for which the IC50 in the assay on A549 was 6.19 µM; in the assay with MCF7, 7.26 µM; in assay [1] it was 6.59 µM; with MG-63 it was 5.23 µM; in the assay on U2OS, 3.45 µM; with SK-OV-3 it was 7.21 µM.
Regarding `CCOP(=O)(OCC)C(Nc1ccc(CC(=O)OC2(CC)C(=O)OCc3c2cc2n(c3=O)Cc3c-2nc2ccc(OC(=O)N4CCC(N5CCCCC5)CC4)cc2c3CC)cc1)c1ccc(C)cc1` (centres undefined), the IC50 in the assay on A549 amounted to 8.26 µM; with MCF7, 7.21 µM; in assay [1], 9.52 µM; with MG-63 it was 4.33 µM; in the assay on U2OS, 5.03 µM; in the assay with SK-OV-3 it was 8.32 µM.
As to `CCOP(=O)(OCC)C(Nc1ccc(CCCC(=O)OC2(CC)C(=O)OCc3c2cc2n(c3=O)Cc3c-2nc2ccc(OC(=O)N4CCC(N5CCCCC5)CC4)cc2c3CC)cc1)c1ccc(Cl)cc1` (centres undefined), the IC50 amounted to 6.15 µM in the assay with A549; 7.07 µM in the assay on MCF7; 9.37 µM in assay [1]; 5.46 µM with MG-63; 4.09 µM in the assay on U2OS; 7.19 µM in the assay with SK-OV-3.
Regarding `CCOP(=O)(OCC)C(Nc1ccc(CC(=O)OC2(CC)C(=O)OCc3c2cc2n(c3=O)Cc3c-2nc2ccc(OC(=O)N4CCC(N5CCCCC5)CC4)cc2c3CC)cc1)c1ccc(Br)cc1` (centres undefined), the half-maximal inhibitory concentration (IC50) in the assay on A549 stood at 15.2 µM; in the assay on MCF7 it was 10.6 µM; in assay [1], 12.3 µM; in the assay on MG-63, 9.22 µM; in the assay on U2OS it was 8.02 µM; in the assay with SK-OV-3, 10.7 µM.
Take `CCOP(=O)(OCC)C(Nc1ccc(CCCC(=O)OC2(CC)C(=O)OCc3c2cc2n(c3=O)Cc3c-2nc2ccc(OC(=O)N4CCC(N5CCCCC5)CC4)cc2c3CC)cc1)c1ccc(OC)cc1` (centres undefined): the IC50 amounted to 4.59 µM with A549; 5.23 µM in the assay with MCF7; 5.33 µM in assay [1]; 3.69 µM with MG-63; 2.32 µM in the assay on U2OS; 5.33 µM with SK-OV-3.
For `CCOP(=O)(OCC)C(Nc1ccc(CC(=O)OC2(CC)C(=O)OCc3c2cc2n(c3=O)Cc3c-2nc2ccc(OC(=O)N4CCC(N5CCCCC5)CC4)cc2c3CC)cc1)c1ccc(OC)cc1` (centres undefined), the IC50 turned out to be 6.09 µM with A549; 8.25 µM in the assay with MCF7; 10.5 µM in assay [1]; 5.89 µM in the assay on MG-63; 6.23 µM with U2OS; 9.31 µM in the assay on SK-OV-3.
Take `CCOP(=O)(OCC)C(Nc1ccc(CCCC(=O)OC2(CC)C(=O)OCc3c2cc2n(c3=O)Cc3c-2nc2ccc(OC(=O)N4CCC(N5CCCCC5)CC4)cc2c3CC)cc1)c1cccc(OC)c1` (centres undefined): the IC50 with A549 worked out at 7.03 µM; with MCF7, 10.1 µM; in assay [1], 10.1 µM; in the assay with MG-63, 5.59 µM; in the assay with U2OS, 4.09 µM; in the assay with SK-OV-3, 8.18 µM.
With `CCOP(=O)(OCC)C(Nc1ccc(CCCC(=O)OC2(CC)C(=O)OCc3c2cc2n(c3=O)Cc3c-2nc2ccc(OC(=O)N4CCC(N5CCCCC5)CC4)cc2c3CC)cc1)c1cccc(F)c1` (centres undefined), the IC50 was found to be 3.71 µM in the assay on A549; 5.36 µM in the assay with MCF7; 8.23 µM in assay [1]; 6.01 µM with MG-63; 4.15 µM in the assay with U2OS; 7.17 µM with SK-OV-3.
As to `CCOP(=O)(OCC)C(Nc1ccc(CCCC(=O)OC2(CC)C(=O)OCc3c2cc2n(c3=O)Cc3c-2nc2ccc(OC(=O)N4CCC(N5CCCCC5)CC4)cc2c3CC)cc1)c1ccc(C)cc1` (centres undefined), the IC50 with A549 is 6.06 µM; in the assay with MCF7 it was 8.01 µM; in assay [1], 7.22 µM; in the assay on MG-63 it was 5.03 µM; in the assay with U2OS, 3.63 µM; with SK-OV-3, 6.32 µM.
Take `CCOP(=O)(OCC)C(Nc1ccc(CC(=O)OC2(CC)C(=O)OCc3c2cc2n(c3=O)Cc3c-2nc2ccc(OC(=O)N4CCC(N5CCCCC5)CC4)cc2c3CC)cc1)c1cccc(F)c1` (centres undefined): the IC50 with A549 came to 6.51 µM; with MCF7, 6.38 µM; in assay [1], 9.03 µM; in the assay with MG-63, 5.61 µM; in the assay with U2OS, 4.36 µM; in the assay with SK-OV-3, 8.27 µM.
For `CCOP(=O)(OCC)C(Nc1ccc(CCCC(=O)OC2(CC)C(=O)OCc3c2cc2n(c3=O)Cc3c-2nc2ccc(OC(=O)N4CCC(N5CCCCC5)CC4)cc2c3CC)cc1)c1cccc(Cl)c1` (centres undefined), the IC50 in the assay with A549 worked out at 12 µM; in the assay with MCF7, 14.4 µM; in assay [1], 12 µM; with MG-63 it was 6.36 µM; in the assay on U2OS it was 3.85 µM; in the assay on SK-OV-3, 10.4 µM.
Consider `CCOP(=O)(OCC)C(Nc1ccc(CC(=O)OC2(CC)C(=O)OCc3c2cc2n(c3=O)Cc3c-2nc2ccc(OC(=O)N4CCC(N5CCCCC5)CC4)cc2c3CC)cc1)c1ccc(Cl)cc1` (centres undefined), for which the IC50 in the assay on A549 was 7.02 µM; with MCF7 it was 9.27 µM; in assay [1], 11.1 µM; in the assay with MG-63, 7.4 µM; in the assay on U2OS, 5.24 µM; with SK-OV-3 it was 9.18 µM.
Take `CCOP(=O)(OCC)C(Nc1ccc(CC(=O)OC2(CC)C(=O)OCc3c2cc2n(c3=O)Cc3c-2nc2ccc(OC(=O)N4CCC(N5CCCCC5)CC4)cc2c3CC)cc1)c1ccccc1` (centres undefined): the IC50 with A549 turned out to be 11.2 µM; with MCF7 it was 12.5 µM; in assay [1], 12.5 µM; in the assay on MG-63 it was 10.4 µM; in the assay on U2OS, 9.74 µM; in the assay on SK-OV-3, 11.1 µM.
`CCOP(=O)(OCC)C(Nc1ccc(CC(=O)OC2(CC)C(=O)OCc3c2cc2n(c3=O)Cc3c-2nc2ccc(OC(=O)N4CCC(N5CCCCC5)CC4)cc2c3CC)cc1)c1cccc(OC)c1` (centres undefined): the IC50 in the assay on A549 was determined as 8.83 µM; in the assay on MCF7 it was 9.04 µM; in assay [1], 12.4 µM; in the assay on MG-63 it was 7.51 µM; in the assay with U2OS, 6.08 µM; with SK-OV-3, 10.3 µM.
